# Assay results published in ChEMBL document CHEMBL5653618 (ACS Med Chem Lett, 2010).
# Calls of active or inactive are those of the source. No cut-off for these calls is given here.
# Columns and labels:
# [1] = biological target: Phosphatidylinositol 4,5-bisphosphate 3-kinase catalytic subunit alpha isoform (Homo sapiens, UniProt P42336); assay: Inhibition of PI3Kalpha (unknown origin) using PIP2 as substrate preincubated for 15 mins followed by substrate addition and measured after 1 hr in presence of ATP by HTRF assay
# [2] = Inhibition of Akt phosphorylation at S473 residue (unknown origin) by cell based analysis; settings: Homo sapiens
# [3] = Aqueous solubility of compound; assay type: physicochemical; settings: buffer
# [4] = Dose normalized AUC in rat at 2.1 mg/kg, po measured upto 24 hrs by HPLC/MS/MS analysis; assay type: ADME, organism-based; settings: in vivo
# [5] = biological target: Cytochrome P450 3A4 (Homo sapiens, UniProt P08684); assay: Inhibition of CYP3A4 (unknown origin)
# [6] = Clearance in rat at 0.4 mg/kg, iv by HPLC/MS/MS analysis; assay type: ADME, organism-based; settings: in vivo
# [7] = Half life in monkey at 0.1 mg/kg, iv by HPLC/MS/MS analysis; assay type: ADME, organism-based, Macaca mulatta; settings: rhesus monkey, in vivo
# [8] = biological target: Cytochrome P450 2C19 (Homo sapiens, UniProt P33261); assay: Inhibition of CYP2C19 (unknown origin)
# [9] = Oral bioavailability in dog at 0.5 mg/kg by HPLC/MS/MS analysis; assay type: ADME, organism-based, Canis lupus familiaris; settings: in vivo
# [10] = Toxicity in mouse xenografted with human BT-474 cells assessed as tolerability at 3 mg/kg, po administered 5 times a week for 3 weeks; assay type: organism-based; settings: in vivo, 504 h
# [11] = Oral bioavailability in mouse at 2.6 mg/kg by HPLC/MS/MS analysis; assay type: ADME, organism-based; settings: in vivo
# [12] = Dose normalized AUC in mouse at 2.6 mg/kg, po by HPLC/MS/MS analysis; assay type: ADME, organism-based; settings: in vivo
# [13] = biological target: Cytochrome P450 2C9 (Homo sapiens, UniProt P11712); assay: Inhibition of CYP2C9 (unknown origin)
# [14] = Clearance in dog at 0.1 mg/kg, iv by HPLC/MS/MS analysis; assay type: ADME, organism-based, Canis lupus familiaris; settings: in vivo
# [15] = Volume of distribution at steady state in monkey at 0.1 mg/kg, iv by HPLC/MS/MS analysis; assay type: ADME, organism-based, Macaca mulatta; settings: rhesus monkey, in vivo, read-out: Vdss
# [16] = Inhibition of Akt phosphorylation at S473 residue in human T47D cells by cell based assay
# In short: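 Cellular mechanistic assay in T47D and BT474 cancer cells measuring loss of intracellular AKT phosphorylation at S473.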
# [17] = Volume of distribution at steady state in mouse at 0.6 mg/kg, iv by HPLC/MS/MS analysis; assay type: ADME, organism-based; settings: in vivo, read-out: Vdss
# [18] = organism: Homo sapiens; assay: Inhibition of Akt phosphorylation at T308 residue (unknown origin) by cell based analysis
# [19] = Half life in dog at 0.1 mg/kg, iv by HPLC/MS/MS analysis; assay type: ADME, organism-based, Canis lupus familiaris; settings: in vivo
# [20] = Clearance in monkey at 0.1 mg/kg, iv by HPLC/MS/MS analysis; assay type: ADME, organism-based, Macaca mulatta; settings: rhesus monkey, in vivo
# [21] = Oral bioavailability in rat at 2.1 mg/kg by HPLC/MS/MS analysis; assay type: ADME, organism-based; settings: in vivo
# [22] = biological target: DNA-dependent protein kinase catalytic subunit (Homo sapiens, UniProt P78527); assay: Inhibition of DNA-PK (unknown origin)
# [23] = organism: Homo sapiens; assay: Inhibition of p70S6K (unknown origin)
# [24] = Volume of distribution at steady state in rat at 0.4 mg/kg, iv by HPLC/MS/MS analysis; assay type: ADME, organism-based; settings: in vivo, read-out: Vdss
# [25] = test system: BT-474; assay: Antitumor activity against human BT-474 cells xenografted in mouse assessed as decrease in pAKT level at 300 microg/kg, po measured after 1 hr; assay type: functional; design: scale not given: the % may be the effect or the level left; settings: dose 300 µg/kg
# In short: (§1)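 Mice bearing BT474 human tumour xenografts got one oral dose of 300 μg/kg. Tumour pAKT was read as the pAKT/total AKT ratio and compared with control. Sampling ran over a 24 h time course.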
# [26] = test system: BT-474; assay: Induction of cell cycle arrest in human BT-474 cells assessed as accumulation in G1 phase; assay type: functional, cell-based
# [27] = test system: T47D; assay: Induction of cell cycle arrest in human T47D cells assessed as accumulation in G1 phase; assay type: functional, cell-based
# [28] = test system: BT-474; assay: Antitumor activity against human BT-474 cells xenografted in mouse assessed as decrease in pAKT level at 300 microg/kg, po measured after 6 hrs; assay type: functional; design: scale not given: the % may be the effect or the level left; settings: dose 300 µg/kg; in short: as §1
# [29] = test system: BT-474; assay: Antitumor activity against human BT-474 cells xenografted in mouse assessed as decrease in pAKT level at 300 microg/kg, po measured after 10 hrs; assay type: functional; design: scale not given: the % may be the effect or the level left; settings: dose 300 µg/kg; in short: as §1
# [30] = test system: BT-474; assay: Antitumor activity against human BT-474 cells xenografted in po dosed mouse assessed as tumor growth inhibition administered 5 times a week for 3 weeks; assay type: functional, organism-based; settings: dose 0.3-3 mg/kg
# [31] = biological target: Cytochrome P450 2D6 (Homo sapiens, UniProt P10635); assay: Inhibition of CYP2D6 (unknown origin)
# [32] = biological target: T1, Cytochrome P450 1A2 (Homo sapiens, UniProt P05177); assay: Inhibition of CYP1A2 (unknown origin)
# T1 sequence (P05177 whole entry): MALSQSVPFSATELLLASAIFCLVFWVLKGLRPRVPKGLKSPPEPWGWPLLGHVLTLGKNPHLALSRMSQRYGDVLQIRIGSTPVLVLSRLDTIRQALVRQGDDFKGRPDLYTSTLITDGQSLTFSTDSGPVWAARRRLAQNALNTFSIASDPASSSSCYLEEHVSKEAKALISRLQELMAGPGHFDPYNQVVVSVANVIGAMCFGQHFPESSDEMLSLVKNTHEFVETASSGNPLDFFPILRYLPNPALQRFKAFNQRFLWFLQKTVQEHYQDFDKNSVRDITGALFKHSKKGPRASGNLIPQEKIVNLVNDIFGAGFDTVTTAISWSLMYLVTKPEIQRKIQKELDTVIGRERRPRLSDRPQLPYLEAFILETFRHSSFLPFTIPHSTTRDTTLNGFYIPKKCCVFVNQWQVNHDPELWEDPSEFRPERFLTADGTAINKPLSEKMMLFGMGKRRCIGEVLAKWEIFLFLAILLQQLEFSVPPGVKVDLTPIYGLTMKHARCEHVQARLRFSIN
# [33] = test system: BT-474; assay: Antitumor activity against human BT-474 cells xenografted in mouse assessed as decrease in pAKT level at 300 microg/kg, po measured after 2 hrs; assay type: functional; design: scale not given: the % may be the effect or the level left; settings: dose 300 µg/kg; in short: as §1
# [34] = Dose normalized AUC in monkey at 0.6 mg/kg, po by HPLC/MS/MS analysis; assay type: ADME, organism-based, Macaca mulatta; settings: rhesus monkey, in vivo
# [35] = test system: T47D; assay: Antiproliferative activity against human T47D cells assessed as inhibition of cell growth measured after 72 hrs by CellTiter-Glo assay; assay type: functional, cell-based
# [36] = test system: BT-474; assay: Antiproliferative activity against human BT-474 cells assessed as inhibition of cell growth measured after 72 hrs by CellTiter-Glo assay; assay type: functional, cell-based; settings: BT-474, 72 h
# [37] = Half life in rat at 0.4 mg/kg, iv by HPLC/MS/MS analysis; assay type: ADME, organism-based; settings: in vivo
# [38] = test system: BT-474; assay: Antitumor activity against human BT-474 cells xenografted in mouse assessed as decrease in pAKT level at 300 microg/kg, po measured after 4 hrs; assay type: functional; design: scale not given: the % may be the effect or the level left; settings: dose 300 µg/kg; in short: as §1
# [39] = Half life in mouse at 0.6 mg/kg, iv by HPLC/MS/MS analysis; assay type: ADME, organism-based; settings: in vivo
# [40] = Dose normalized AUC in dog at 0.5 mg/kg, po by HPLC/MS/MS analysis; assay type: ADME, organism-based, Canis lupus familiaris; settings: in vivo
# [41] = Clearance in mouse at 0.6 mg/kg, iv by HPLC/MS/MS analysis; assay type: ADME, organism-based; settings: in vivo
# [42] = Oral bioavailability in monkey at 0.6 mg/kg by HPLC/MS/MS analysis; assay type: ADME, organism-based, Macaca mulatta; settings: rhesus monkey, in vivo
# [43] = Volume of distribution at steady state in dog at 0.1 mg/kg, iv by HPLC/MS/MS analysis; assay type: ADME, organism-based, Canis lupus familiaris; settings: in vivo, read-out: Vdss
# Sequence of Phosphatidylinositol 4,5-bisphosphate 3-kinase catalytic subunit alpha isoform (P42336 whole entry, canonical isoform): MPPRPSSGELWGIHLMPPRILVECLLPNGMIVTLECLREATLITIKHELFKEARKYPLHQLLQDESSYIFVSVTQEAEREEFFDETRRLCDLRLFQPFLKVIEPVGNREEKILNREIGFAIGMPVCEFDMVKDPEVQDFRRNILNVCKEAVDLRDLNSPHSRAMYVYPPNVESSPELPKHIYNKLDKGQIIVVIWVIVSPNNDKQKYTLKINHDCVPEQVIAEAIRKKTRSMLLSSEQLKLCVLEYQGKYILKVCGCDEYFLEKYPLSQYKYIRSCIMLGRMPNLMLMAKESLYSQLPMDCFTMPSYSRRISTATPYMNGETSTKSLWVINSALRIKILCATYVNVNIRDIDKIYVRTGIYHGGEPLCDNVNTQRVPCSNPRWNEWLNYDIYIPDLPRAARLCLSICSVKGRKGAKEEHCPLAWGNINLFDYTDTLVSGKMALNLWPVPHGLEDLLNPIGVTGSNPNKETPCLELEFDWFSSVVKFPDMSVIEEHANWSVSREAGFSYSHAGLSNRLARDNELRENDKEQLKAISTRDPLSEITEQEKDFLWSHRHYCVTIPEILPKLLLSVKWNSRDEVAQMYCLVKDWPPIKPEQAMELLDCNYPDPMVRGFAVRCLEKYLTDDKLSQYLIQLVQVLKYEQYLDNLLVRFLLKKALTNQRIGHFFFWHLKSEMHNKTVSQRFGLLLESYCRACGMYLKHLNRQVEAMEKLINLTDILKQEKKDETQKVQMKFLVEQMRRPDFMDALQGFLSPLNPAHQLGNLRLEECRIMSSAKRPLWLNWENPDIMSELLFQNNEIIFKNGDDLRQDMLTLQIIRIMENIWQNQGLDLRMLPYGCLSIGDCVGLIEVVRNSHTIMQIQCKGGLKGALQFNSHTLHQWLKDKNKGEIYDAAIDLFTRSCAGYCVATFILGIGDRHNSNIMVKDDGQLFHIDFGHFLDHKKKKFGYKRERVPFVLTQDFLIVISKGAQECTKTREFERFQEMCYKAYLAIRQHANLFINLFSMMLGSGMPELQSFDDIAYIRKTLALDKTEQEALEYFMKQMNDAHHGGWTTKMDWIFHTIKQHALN
# Sequence of Cytochrome P450 2D6 (P10635 whole entry): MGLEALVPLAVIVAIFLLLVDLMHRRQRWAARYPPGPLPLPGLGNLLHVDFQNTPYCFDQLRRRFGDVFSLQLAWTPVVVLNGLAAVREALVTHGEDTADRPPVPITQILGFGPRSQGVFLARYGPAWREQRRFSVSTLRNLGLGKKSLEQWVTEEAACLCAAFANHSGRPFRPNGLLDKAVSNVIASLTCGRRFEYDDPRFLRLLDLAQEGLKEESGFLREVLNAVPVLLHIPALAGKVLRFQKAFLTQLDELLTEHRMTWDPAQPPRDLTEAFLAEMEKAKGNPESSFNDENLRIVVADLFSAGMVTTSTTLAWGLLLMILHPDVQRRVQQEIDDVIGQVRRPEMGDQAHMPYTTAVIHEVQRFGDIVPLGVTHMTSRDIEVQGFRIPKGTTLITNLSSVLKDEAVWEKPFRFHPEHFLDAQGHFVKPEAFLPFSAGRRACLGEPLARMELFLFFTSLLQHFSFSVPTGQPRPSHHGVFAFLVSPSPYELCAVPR
# Sequence of Cytochrome P450 2C9 (P11712 whole entry): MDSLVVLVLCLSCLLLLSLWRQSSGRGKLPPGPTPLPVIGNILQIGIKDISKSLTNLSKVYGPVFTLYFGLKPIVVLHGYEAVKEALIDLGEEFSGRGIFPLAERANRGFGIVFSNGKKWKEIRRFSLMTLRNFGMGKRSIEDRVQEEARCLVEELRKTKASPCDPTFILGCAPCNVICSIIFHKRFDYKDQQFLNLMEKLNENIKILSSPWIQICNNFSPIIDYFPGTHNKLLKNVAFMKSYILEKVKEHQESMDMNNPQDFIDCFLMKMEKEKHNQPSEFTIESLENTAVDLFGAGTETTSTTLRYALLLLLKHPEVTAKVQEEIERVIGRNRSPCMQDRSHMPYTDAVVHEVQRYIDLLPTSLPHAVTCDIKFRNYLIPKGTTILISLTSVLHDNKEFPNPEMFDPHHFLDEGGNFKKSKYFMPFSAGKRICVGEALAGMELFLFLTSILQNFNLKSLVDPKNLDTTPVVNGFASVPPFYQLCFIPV
# Sequence of Cytochrome P450 3A4 (P08684 whole entry): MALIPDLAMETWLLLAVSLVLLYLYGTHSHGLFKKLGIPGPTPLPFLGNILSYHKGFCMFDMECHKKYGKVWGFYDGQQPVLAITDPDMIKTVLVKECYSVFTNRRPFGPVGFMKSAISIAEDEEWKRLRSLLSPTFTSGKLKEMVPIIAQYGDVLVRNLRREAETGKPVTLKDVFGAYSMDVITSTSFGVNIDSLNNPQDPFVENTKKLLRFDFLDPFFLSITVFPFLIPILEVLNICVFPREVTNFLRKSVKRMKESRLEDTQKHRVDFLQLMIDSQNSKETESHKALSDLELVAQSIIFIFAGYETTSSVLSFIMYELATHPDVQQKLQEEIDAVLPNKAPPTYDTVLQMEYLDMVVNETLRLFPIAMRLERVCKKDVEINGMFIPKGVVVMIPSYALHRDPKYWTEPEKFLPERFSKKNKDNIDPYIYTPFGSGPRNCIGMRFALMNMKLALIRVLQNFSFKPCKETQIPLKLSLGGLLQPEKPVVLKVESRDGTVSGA
# Sequence of Cytochrome P450 2C19 (P33261 whole entry): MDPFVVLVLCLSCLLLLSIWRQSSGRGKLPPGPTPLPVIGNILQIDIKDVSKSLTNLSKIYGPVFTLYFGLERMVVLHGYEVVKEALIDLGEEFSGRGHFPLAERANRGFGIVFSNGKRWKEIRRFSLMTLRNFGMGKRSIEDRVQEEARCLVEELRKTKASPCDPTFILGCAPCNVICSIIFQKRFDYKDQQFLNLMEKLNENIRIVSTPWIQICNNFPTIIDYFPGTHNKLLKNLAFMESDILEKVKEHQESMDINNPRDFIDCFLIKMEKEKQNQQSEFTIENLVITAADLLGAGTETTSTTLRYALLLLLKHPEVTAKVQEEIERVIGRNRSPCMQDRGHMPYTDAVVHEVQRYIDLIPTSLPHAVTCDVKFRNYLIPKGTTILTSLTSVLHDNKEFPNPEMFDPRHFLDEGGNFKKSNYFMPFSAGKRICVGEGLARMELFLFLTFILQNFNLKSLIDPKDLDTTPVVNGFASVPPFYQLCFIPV
smiles,measurement,setting,value
c1cc(-c2ccnc3ccc(-c4cnc5[nH]ncc5c4)cc23)ccn1,IC50,[1],7 nM
same,IC50,[2],76 nM
same,solubility,[3],Insoluble
Nc1ncc(-c2ccc3nccc(-c4ccncc4)c3c2)cc1S(N)(=O)=O,IC50,[1],10 nM
same,IC50,[2],49 nM
same,solubility,[3],Soluble
Nc1ncc(-c2ccc3nccc(-c4ccncc4)c3c2)cc1S(=O)(=O)Nc1ccc(F)cc1F,IC50,[1],1 nM
same,IC50,[2],63 nM
same,AUC/dose,[4],250 ng·h/mL/mg/kg
O=S(=O)(Nc1ccc(F)cc1F)c1cncc(-c2ccc3nccc(-c4ccncc4)c3c2)c1,IC50,[1],1 nM
same,IC50,[2],45 nM
same,AUC/dose,[4],920 ng·h/mL/mg/kg
c1cc(-c2ccnc3ccc(-c4ccc5[nH]ncc5c4)cc23)ccn1,IC50,[1],73 nM
same,IC50,[2],2700 nM
c1cncc(-c2ccc3nccc(-c4ccncc4)c3c2)c1,IC50,[1],260 nM
same,IC50,[2],> 29300 nM
c1ccc(-c2ccc3nccc(-c4ccncc4)c3c2)cc1,IC50,[1],1800 nM
same,IC50,[2],8080 nM
O=S(=O)(Nc1cncc(-c2ccc3nccc(-c4ccncc4)c3c2)c1)c1ccc(F)cc1F,IC50,[1],0.1 nM
same,IC50,[2],7 nM
same,AUC/dose,[4],1100 ng·h/mL/mg/kg
O=C1NC(=O)/C(=C/c2ccc3nccc(-c4ccncc4)c3c2)S1 [GSK-1059615],IC50,[1],2 nM
same,IC50,[2],40 nM
COc1ncc(-c2ccc3nccc(-c4ccnnc4)c3c2)cc1NS(=O)(=O)c1ccc(F)cc1F [OMIPALISIB],IC50,[5],> 25000 nM
same,clearance,[6],2.3 mL/min/kg
same,half-life,[7],3.5 h
same,IC50,[8],> 25000 nM
same,bioavailability,[9],80%
same,Activity,[10],Non-Toxic
same,bioavailability,[11],100%
same,AUC/dose,[12],1100 ng·h/mL/mg/kg
same,IC50,[13],> 25000 nM
same,clearance,[14],5.8 mL/min/kg
same,Vd,[15],0.8 L/kg
same,IC50,[16],0.41 nM
same,Vd,[17],1 L/kg
same,inhibition,[18],Active
same,half-life,[19],1.3 h
same,clearance,[20],3.6 mL/min/kg
same,bioavailability,[21],81%
same,IC50,[22],0.28 nM
same,inhibition,[23],Active
same,Vd,[24],1.1 L/kg
same,Activity,[25],98%
same,AUC/dose,[4],6100 ng·h/mL/mg/kg
same,Activity,[26],Active
same,Activity,[27],Active
same,Activity,[28],47%
same,Activity,[29],46%
same,Activity,[30],Dose-Dependent Effect
same,IC50,[31],> 25000 nM
same,IC50,[32],> 25000 nM
same,Activity,[33],93%
same,AUC/dose,[34],2300 ng·h/mL/mg/kg
same,IC50,[35],3 nM
same,IC50,[36],2.4 nM
same,half-life,[37],6.2 h
same,Activity,[38],79%
same,half-life,[39],2.1 h
same,AUC/dose,[40],2400 ng·h/mL/mg/kg
same,clearance,[41],10 mL/min/kg
same,bioavailability,[42],49%
same,Vd,[43],0.7 L/kg
